The source of these data is ChEMBL document CHEMBL1121394, “Oxytocin and lysine-vasopressin with N5,N5-dialkylglutamine in the 4 position: effect of introducing sterically hindered groups into the hydrophilic cluster of neurohypophyseal hormones” (1980).

Assay [1] is filed under the species Rattus norvegicus. Briefly: Compound was tested in vitro for pressor activity on rat. Format: functional. To be noted: in the assay text read “in vivo” for “in vitro”. The method in brief:
(§1)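 Anesthetized male Sprague-Dawley rats. Where activity was measurable, Schild four-point design with at least ten determinations on three animals.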

Assay [2] is filed under the species Rattus norvegicus. Nature of the assay: Compound was tested in vitro for uterotonic activity in rat. It counts as functional. In a few lines: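 Isolated uterine horns from virgin rats in natural estrus (Holton method as modified by Munsick), Mg2+-free van Dyke-Hastings solution as bath. Where activity was measurable, Schild four-point design with at least ten determinations on three animals.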

The species entered for assay [3] is Rattus norvegicus. Briefly: Compound was tested in vitro for antidiuretic activity in rat. Format: functional, Urine. To be noted: in the assay text read “in vivo” for “in vitro”. In a few lines:
as §1

For a further assay, the species on record is Gallus gallus. Nature of the assay: Compound was tested in vitro for avain vasopressor activity. To be noted: in the assay text read “vasodepressor” for “vasopressor”. Format: functional. The method in brief: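 Vasodepressor assay in conscious White Leghorn roosters (Coon method, modified). Where activity was measurable, Schild four-point design with at least ten determinations on three animals.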

Assay [4] is filed under the species Rattus norvegicus. Nature of the assay: Compound was tested for percent maximum uterotonic response. It counts as functional. The method in brief: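 Isolated uterine horns from virgin rats in natural estrus, bathed in Mg2+-free van Dyke-Hastings solution. Dose-response by individual injection, doses raised geometrically in 0.5 log10 steps until a maximal response was reached.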

Each structure is given as a SMILES string.

Take `CC[C@H](C)[C@@H]1NC(=O)[C@H](Cc2ccc(O)cc2)NC(=O)[C@@H](N)CSSC[C@@H](C(=O)N2CCC[C@H]2C(=O)N[C@@H](CC(C)C)C(=O)NCC(N)=O)NC(=O)[C@H](CC(N)=O)NC(=O)[C@H](CCC(N)=O)NC1=O` [OXYTOCIN]: the Activity in the assay listed under Rattus norvegicus [1] stood at 2.7 mg; in the assay filed under Rattus norvegicus [2], 546 mg; in the assay filed under Rattus norvegicus [3], 3.1 mg; in the assay listed under Gallus gallus, 507 mg. The Max uterotonic response in the assay filed under Rattus norvegicus [4] amounted to 100%.
